This is an account of results in ChEMBL document CHEMBL3576840, “Helical Antimicrobial Sulfono-γ-AApeptides” (J Med Chem, 2015).

Converted amounts (≈) assume the structure as drawn. The source made the active and inactive calls. The rule behind the calls is not given here. Residues, ends and D or L forms follow the SMILES beside them.

Data set [1] relates to Escherichia. Put plainly: Antimicrobial activity against Escherichia ATCC 25922 after 16 hrs. Type of data set: functional. Conditions: ATCC 25922, 16 h. An outline of the steps: (§1)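 Broth microdilution: overnight cultures were reinoculated at 1:100, grown to mid-log phase, and diluted to 1 × 10^6 CFU/mL. Cells were mixed 1:1 with serial dilutions […] and incubated 16 h at 37 °C, then read at 600 nm. MIC is the lowest concentration with no growth. Repeated multiple times, in duplicate.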

In data set [2] the test system is Staphylococcus epidermidis. Put plainly: Antimicrobial activity against methicillin-resistant Staphylococcus epidermidis RP62A after 16 hrs. Format: functional.
For data set [3], the system named is Pseudomonas aeruginosa. Put plainly: Antimicrobial activity against Pseudomonas aeruginosa ATCC 27853 after 16 hrs. Format: functional. The following applies: ATCC 27853, 16 h. The essentials:
as §1

For data set [4], the system named is Staphylococcus aureus. Put plainly: Antimicrobial activity against methicillin-resistant Staphylococcus aureus ATCC 33592 after 16 hrs. Format: functional. The following applies: ATCC 33592, 16 h.
Data set [5] relates to N2a. As to the kind of experiment: Cytotoxicity against mouse N2a cells assessed as cell viability after 36 hrs by MTT assay. (Formazan colour is commonly taken as a measure of viable cells.)
Data set [6] is described as follows: Induction of hemolysis in human RBCs incubated for 1 hr. Type of data set: cell-based, Erythrocyte. The following applies: red blood cells. The essentials:
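Fresh K2EDTA human RBCs were washed in PBS until the supernatant was clear and diluted to a 5% v/v suspension. This was mixed with equal volumes of compound dilutions for 1 h at 37 °C, centrifuged, and supernatant absorbance read at 360 nm. Hemolysis was normalized between PBS (0%) and 2% Triton X-100 (100%) controls. At least three repeats, in duplicate.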

Data set [7] concerns Enterococcus faecalis. Put plainly: Antimicrobial activity against Enterococcus faecalis ATCC 700802 after 16 hrs. Type of data set: functional. Conditions: ATCC 700802, 16 h. An outline of the steps: as §1
Data set [8] relates to Escherichia. Put plainly: Bactericidal activity against Escherichia ATCC 25922 assessed as reduction bacterial colony count at 25 ug/ml measured after 10 mins to 2 hrs by colony count based time-kill assay. Type of data set: functional. The essentials:
(§2)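 Time-kill: MRSA and E. coli were grown to mid-log phase in TSB and diluted to 10^6 CFU/mL. Suspensions were exposed to several compound concentrations for 10 min, 30 min, 1 h and 2 h. Samples were diluted 10^2–10^4-fold, plated on TSB agar and incubated overnight at 37 °C. Colonies were counted and plotted against exposure time. Three repeats.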

Data set [9] relates to Escherichia. Put plainly: Bactericidal activity against Escherichia ATCC 25922 at 25 and 50 ug/ml measured after 1 hr by colony count based time-kill assay. Type of data set: functional, organism-based. The essentials:
as §2

The subject of data set [10] is Staphylococcus aureus. As to the kind of experiment: Bactericidal activity against methicillin-resistant Staphylococcus aureus ATCC 33592 at 12.5 to 50 ug/ml measured after 30 mins by colony count based time-kill assay. Type of data set: functional, organism-based. The essentials:
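Time-kill: MRSA grown to mid-log in TSB, diluted to 10^6 CFU/mL, exposed to compound at several multiples of MIC for 10 min, 30 min, 1 h and 2 h; samples diluted 10^2–10^4-fold, plated on TSB agar, colonies counted after overnight 37 °C; viability plotted against time; three repeats.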

Data set [11] relates to Escherichia. As to the kind of experiment: Induction of cell aggregation of Escherichia ATCC 25922 at 10 ug/ml incubated for 2 hrs by DAPI and propidium iodide staining based fluorescence microscopy. Type of data set: functional, organism-based. The essentials: (§3)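 Mid-log bacteria were incubated with 10 μg/mL compound for 2 h at 37 °C, pelleted at 5000 g and washed. Staining used PI (5 μg/mL) then DAPI (10 μg/mL), 15 min on ice. Imaged by fluorescence microscopy with a 100× oil objective; untreated bacteria served as controls.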

The nature of data set [12]: Stability in presence of 0.1 mg/ml pronase in 100 mM pH 7.8 ammonium bicarbonate buffer at 37 degC assessed as compound degradation after 18 hrs by HPLC method. Conditions: pH 7.8, 18 h. Type of data set: physicochemical. An outline of the steps:
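Compound or control peptide AcVQIVYK (1 mg/mL) was incubated 18 h at 37 °C with Pronase in ammonium bicarbonate. Mixtures were dried by speed-vac at 60 °C, redissolved in water and run on analytical RP-HPLC: 5–100% acetonitrile/0.1% TFA gradient over 40 min at 1 mL/min.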

Data set [13] deals with Staphylococcus aureus. As to the kind of experiment: Induction of membrane disruption in methicillin-resistant Staphylococcus aureus ATCC 33592 at 10 ug/ml incubated for 2 hrs by DAPI and propidium iodide staining based fluorescence microscopy. Format: functional, organism-based. An outline of the steps:
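Mid-log bacteria treated with compound (10 μg/mL) at 37 °C for 2 h, pelleted, washed, stained with PI (5 μg/mL) then DAPI (10 μg/mL) for 15 min on ice; untreated cells as control; imaged by fluorescence microscopy under 100× oil immersion; PI uptake taken as membrane damage; three repeats.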

Data set [14] has as its system Escherichia. Put plainly: Induction of membrane disruption in Escherichia ATCC 25922 at 10 ug/ml incubated for 2 hrs by DAPI and propidium iodide staining based fluorescence microscopy. Type of data set: functional, organism-based. An outline of the steps: as §3

In general, MIC refers to the lowest concentration that inhibits growth of the organism. A lower MIC goes with a more susceptible organism. One may read the EC50 as the midpoint of the concentration-response curve. The term HC50 denotes the concentration giving 50% haemolysis. A low value points to more damage to red cells. In the case of `CC(=O)N[C@@H](Cc1ccccc1)CN(CC(=O)N[C@@H](Cc1ccccc1)CN(CC(=O)N[C@@H](Cc1ccccc1)CN(CC(=O)N[C@@H](CCCCN)CN(CC(=O)N[C@@H](Cc1ccccc1)CN(CC(=O)N[C@@H](Cc1ccccc1)CN(CC(=O)N[C@@H](Cc1ccccc1)CN(CC(=O)N[C@@H](CCCCN)CN(CC(N)=O)S(=O)(=O)CCN)S(=O)(=O)Cc1ccccc1)S(=O)(=O)CCN)S(=O)(=O)Cc1ccccc1)S(=O)(=O)CCN)S(=O)(=O)Cc1ccccc1)S(=O)(=O)CCN)S(=O)(=O)Cc1ccccc1`, the MIC in data set [1] worked out at 4 mg/L (≈ 1.55 µM); in [2], 2 mg/L (≈ 0.773 µM); in data set [3] it was 6 mg/L (≈ 2.32 µM); in data set [4] it was 4 mg/L (≈ 1.55 µM); in data set [7], 2 mg/L (≈ 0.773 µM). The EC50 in data set [5] was determined as 80 mg/L (≈ 30.9 µM). For the same compound, in [6], the HC50 at 1 h worked out at 75 µg/mL.

Turning to `NCCCC[C@@H](CN(CC(N)=O)S(=O)(=O)CCN)NC(=O)CN(C[C@H](Cc1ccccc1)NC(=O)CN(C[C@H](Cc1ccccc1)NC(=O)CN(C[C@H](Cc1ccccc1)NC(=O)CN(C[C@H](CCCCN)NC(=O)CN(C[C@H](Cc1ccccc1)NC(=O)CN(C[C@H](Cc1ccccc1)NC(=O)CN(C[C@@H](N)Cc1ccccc1)S(=O)(=O)Cc1ccccc1)S(=O)(=O)CCN)S(=O)(=O)Cc1ccccc1)S(=O)(=O)CCN)S(=O)(=O)Cc1ccccc1)S(=O)(=O)CCN)S(=O)(=O)Cc1ccccc1`, the minimal inhibitory concentration (MIC) in data set [1] was determined as 4 mg/L (≈ 1.57 µM); in [2], 2 mg/L (≈ 0.785 µM); in [3], 4 mg/L (≈ 1.57 µM); in [4] it was 2 mg/L (≈ 0.785 µM); in data set [7], 2 mg/L (≈ 0.785 µM). In addition, the Activity in data set [8] came out at 1 ×10⁵ CFU/ml. The outcome in data set [9], in data set [10], in data set [11], in data set [13] and in [14] was Active. In addition, the half-maximal effective concentration (EC50) in data set [5] is 120 mg/L (≈ 47.1 µM). In data set [6], the HC50 at 1 h is 100 µg/mL. The Stability result in [12] is on record as “Stable”.

Consider `CC[C@H](C)[C@H](NC(=O)[C@H](CCC(N)=O)NC(=O)[C@@H](NC(C)=O)C(C)C)C(=O)N[C@H](C(=O)N[C@@H](Cc1ccc(O)cc1)C(=O)N[C@@H](CCCCN)C(=O)O)C(C)C` (Ac-VQIVYK-OH), for which the Stability entry in data set [12] was “Unstable”.
